According to ChEMBL document CHEMBL3580591, “Effect of Apigenin on Leishmania amazonensis Is Associated with Reactive Oxygen Species Production Followed by Mitochondrial Dysfunction” (J Nat Prod, 2015):
pIC50: −log10 of the molar value. The source made the active and inactive calls. The calls are words filed in the database; no cut-off is given here.

Tests used:
Leishmania amazonensis [1] = assay: Induction of intracellular ROS generation in Leishmania amazonensis MHOM/BR/75/LTB0016 promastigotes at 96 uM incubated for 48 hrs by H2DCFDA dye based assay; format: functional
Leishmania amazonensis [2] = assay: Induction of membrane potential depolarization in Leishmania amazonensis MHOM/BR/75/LTB0016 promastigotes assessed as reduction in mitochondrial membrane potential at 20 uM incubated for 24 hrs by JC1 dye based fluorescence assay; details: MHOM/BR/75/LTB0016, 24 h, read-out: INH
Leishmania amazonensis [3] = assay: Induction of ultrastructural alterations in Leishmania amazonensis MHOM/BR/75/LTB0016 promastigotes assessed as appearance of endoplasmic profiles surrounding cellular structures and cytosolic vacuolization at 12 uM incubated for 24 hrs by transmission electron microscopy; format: functional, organism-based
Summary of the method: (§1)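 Promastigotes (5 × 10^6 cells/mL) were treated for 24 h at 26 °C in Schneider medium with compound at 12, 24 or 96 μM. They were fixed in 2.5% glutaraldehyde in 0.1 M cacodylate (pH 7.2) for 40 min and postfixed in 1% OsO4, 0.8% potassium ferricyanide and 2.5 mM CaCl2 for 20 min. Cells were acetone-dehydrated and resin-embedded. Ultrathin sections were stained with uranyl acetate and lead citrate and examined by transmission electron microscopy.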

Leishmania amazonensis [4] = assay: Induction of membrane potential depolarization in Leishmania amazonensis MHOM/BR/75/LTB0016 promastigotes assessed as reduction in mitochondrial membrane potential at 96 uM incubated for 24 hrs by JC1 dye based fluorescence assay; format: functional; details: MHOM/BR/75/LTB0016, 24 h
Summary of the method: (§2)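 Promastigotes (5 × 10^6 cells/mL) were treated for 24 h with compound (3−96 μM) or 0.2% DMSO, then resuspended in HBSS at 1 × 10^7 cells/mL. They were stained with JC-1 (10 μg/mL, 10 min, 26 °C) and washed twice. Emission was read at 590 and 530 nm (excitation 480 nm), and the 590/530 ratio gives relative ΔΨm. FCCP 20 μM for 20 min served as positive control. Mean ± SE of three experiments.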

Leishmania amazonensis [5] = assay: Induction of intracellular ROS generation in Leishmania amazonensis MHOM/BR/75/LTB0016 promastigotes at 96 uM incubated for 24 hrs in presence of NAC by H2DCFDA dye based assay; format: functional, organism-based
Summary of the method: (§3)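 Cultures held GSH, GSSG or NAC (300 μM final, in PBS) together with 96 μM compound or 0.2% DMSO for 24 h at 26 °C in Schneider medium. Cells were then stained with H2DCFDA (20 μM, 20 min, 26 °C, in HBSS) and read by flow cytometry. Results are fold ROS increase versus control, mean ± SE of three experiments.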

Leishmania amazonensis [6] = assay: Induction of intracellular ROS generation in Leishmania amazonensis MHOM/BR/75/LTB0016 promastigotes incubated for 24 hrs by H2DCFDA dye based assay; format: functional, organism-based
Summary of the method: (§4)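 Promastigotes (5 × 10^6 cells/mL) were cultured 24 h at 26 °C with compound (3−96 μM) or vehicle, then resuspended in HBSS at 1 × 10^7 cells/mL. They were loaded with 20 μM H2DCFDA for 20 min at 26 °C and read by flow cytometry. Results are fold increase over control, mean ± SE of three experiments.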

Leishmania amazonensis [7] = assay: Antiparasitic activity against Leishmania amazonensis MHOM/BR/75/LTB0016 promastigotes assessed as inhibition of cellular proliferation at 96 uM incubated for 24 hrs in presence of 300 uM GSH by Neubauer chamber based assay; format: functional, organism-based
Summary of the method: (§5)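 Promastigotes were preincubated with GSH, GSSG or NAC (300 μM final, in PBS) and then grown 24 h at 26 °C in Schneider medium with 96 μM compound (in DMSO) or vehicle (0.2% DMSO). Proliferation was counted in a Neubauer chamber. Mean ± SE of three experiments.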

Leishmania amazonensis [8] = assay: Induction of intracellular ROS generation in Leishmania amazonensis MHOM/BR/75/LTB0016 promastigotes at 96 uM incubated for 24 hrs by H2DCFDA dye based assay; format: functional; summary of the method: as §4
Leishmania amazonensis [9] = assay: Induction of intracellular ROS generation in Leishmania amazonensis MHOM/BR/75/LTB0016 promastigotes at 96 uM incubated for 24 hrs in presence of GSSG by H2DCFDA dye based assay; format: functional, organism-based; summary of the method: as §3
Leishmania amazonensis [10] = assay: Induction of ultrastructural alterations in Leishmania amazonensis MHOM/BR/75/LTB0016 promastigotes assessed as concentric membrane structures formation inside organelle at 12 to 96 uM incubated for 24 hrs by transmission electron microscopy; format: functional, organism-based; summary of the method: as §1
Leishmania amazonensis [11] = assay: Antiparasitic activity against Leishmania amazonensis MHOM/BR/75/LTB0016 promastigotes assessed as inhibition of cellular proliferation at 96 uM incubated for 24 hrs in presence of 300 uM GSSG by Neubauer chamber based assay; format: functional, organism-based; summary of the method: as §5
Leishmania amazonensis [12] = assay: Antiparasitic activity against Leishmania amazonensis MHOM/BR/75/LTB0016 promastigotes assessed as inhibition of cellular proliferation at 96 uM incubated for 24 hrs in presence of 300 uM NAC by Neubauer chamber based assay; format: functional, organism-based; summary of the method: as §5
Leishmania amazonensis [13] = assay: Induction of ultrastructural alterations in Leishmania amazonensis MHOM/BR/75/LTB0016 promastigotes assessed as cytoplasmic vacuolization at 12 uM incubated for 24 hrs by transmission electron microscopy
Leishmania amazonensis [14] = assay: Induction of ultrastructural alterations in Leishmania amazonensis MHOM/BR/75/LTB0016 promastigotes assessed as washed-out appearance of mitochondria matrix and loss of cristae at 96 uM incubated for 24 hrs by transmission electron microscopy; format: functional, organism-based; summary of the method: as §1
Leishmania amazonensis [15] = assay: Induction of ultrastructural alterations in Leishmania amazonensis MHOM/BR/75/LTB0016 promastigotes assessed as rupture of trans-Golgi network at 24 uM incubated for 24 hrs by transmission electron microscopy
Leishmania amazonensis [16] = assay: Antiparasitic activity against Leishmania amazonensis MHOM/BR/75/LTB0016 promastigotes assessed as inhibition of cellular proliferation incubated for 48 hrs by CFSE staining based flow cytometry; format: functional, organism-based; details: MHOM/BR/75/LTB0016, 48 h
Leishmania amazonensis [17] = assay: Antiparasitic activity against Leishmania amazonensis MHOM/BR/75/LTB0016 promastigotes assessed as inhibition of cellular proliferation at 96 uM incubated for 24 hrs by Neubauer chamber based assay; format: functional; details: MHOM/BR/75/LTB0016, 24 h
Summary of the method: (§6)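 Strain MHOM/BR/75/LTB0016 promastigotes were grown at 26 °C in Schneider medium (pH 7.2) with 10% heat-inactivated FCS, penicillin and streptomycin. They were seeded at 1.0 × 10^6 cells/mL with compound (3−96 μM) or DMSO vehicle (0.2% final) for 24 h at 26 °C. Density was counted in a Neubauer chamber. IC50 came from logarithmic regression. Mean ± SE of three experiments.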

Leishmania amazonensis [18] = assay: Induction of membrane potential depolarization in Leishmania amazonensis MHOM/BR/75/LTB0016 promastigotes assessed as reduction in mitochondrial membrane potential incubated for 24 hrs by JC1 dye based fluorescence assay; format: functional, organism-based; summary of the method: as §2
Leishmania amazonensis [19] = assay: Induction of ultrastructural alterations in Leishmania amazonensis MHOM/BR/75/LTB0016 promastigotes assessed as inner mitochondrial membrane damage with washed-out matrix appearance and decreased matrix electron density at 12 to 96 uM incubated for 24 hrs by transmission electron microscopy; format: functional, organism-based; summary of the method: as §1
Leishmania amazonensis [20] = assay: Antiparasitic activity against Leishmania amazonensis MHOM/BR/75/LTB0016 promastigotes assessed as inhibition of cellular proliferation incubated for 24 hrs by CFSE staining based flow cytometry; format: functional, organism-based
Summary of the method: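 Promastigotes (2.5 × 10^7 cells/mL) were washed in PBS and stained with 10 μM CFSE in PBS/0.1% albumin for 15 min at 26 °C. Staining was stopped with ice-cold medium. Cells were resuspended at 1.0 × 10^6 cells/mL with compound (3−96 μM) or 0.2% DMSO for 24 h at 26 °C. Fluorescence was read by flow cytometry. Histograms are representative of three experiments.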

Leishmania amazonensis [21] = assay: Induction of ultrastructural alterations in Leishmania amazonensis MHOM/BR/75/LTB0016 promastigotes assessed as extensive swelling of parasite mitochondria at 12 to 96 uM incubated for 24 hrs by transmission electron microscopy; format: functional, organism-based; summary of the method: as §1
Leishmania amazonensis [22] = assay: Induction of intracellular ROS generation in Leishmania amazonensis MHOM/BR/75/LTB0016 promastigotes at 96 uM incubated for 24 hrs in presence of GSH by H2DCFDA dye based assay; format: functional, organism-based; summary of the method: as §3
Leishmania amazonensis [23] = assay: Antiparasitic activity against Leishmania amazonensis MHOM/BR/75/LTB0016 promastigotes assessed as inhibition of cellular proliferation incubated for 24 hrs by Neubauer chamber based assay; format: functional, organism-based; summary of the method: as §6
Leishmania braziliensis = assay: Induction of intracellular ROS generation in Leishmania braziliensis promastigotes at 500 uM incubated for 72 hrs by H2DCFDA dye based assay

With `O=c1c(O)c(-c2ccc(O)c(O)c2)oc2cc(O)cc(O)c12` [QUERCETIN] the “fold change (FC)” value (Leishmania amazonensis [1]) was 4.4.
`N#CC(C#N)=NNc1ccc(OC(F)(F)F)cc1` showed an inhibition at 20 µM (Leishmania amazonensis [2]) of 79.8%.
`O=c1cc(-c2ccc(O)cc2)oc2cc(O)cc(O)c12` [APIGENIN] was tested, and the Activity (Leishmania amazonensis [3]) was “Active”, the inhibition at 96 µM (Leishmania amazonensis [4]) was 78.3% and the Activity (Leishmania amazonensis [5]) was “inactive”. For the same compound, the Activity (Leishmania amazonensis [6]) was “Dose-dependent effect”, the Activity (Leishmania amazonensis [7]) was “inactive” and the “fold change (FC)” value (Leishmania amazonensis [8]) was 2.9. For the same compound, the Activity (Leishmania amazonensis [9]) was “Active”, the Activity (Leishmania amazonensis [10]) was “Active” and the Activity (Leishmania amazonensis [11]) was “Active”. The Activity (Leishmania amazonensis [12]) was “inactive”, the Activity (Leishmania amazonensis [13]) was “Active” and the Activity (Leishmania amazonensis [14]) was “Active”. The Activity (Leishmania amazonensis [15]) was “Active”, the pIC50 (Leishmania amazonensis [16]) was 4.50 and the inhibition at 96 µM (Leishmania amazonensis [17]) was 75%. For the same compound, the Activity (Leishmania amazonensis [18]) was “Dose-dependent effect”, the Activity (Leishmania amazonensis [19]) was “Active” and the inhibition (Leishmania amazonensis [20]) was “Dose-dependent effect”. The Activity (Leishmania amazonensis [21]) was “Active”, the Activity (Leishmania amazonensis [22]) was “inactive” and the inhibition (Leishmania amazonensis [23]) was “Dose-dependent effect”. For the same compound, the pIC50 (Leishmania amazonensis [23]; MHOM/BR/75/LTB0016, 24 h) was 4.63.
In the case of `O=C(O[C@@H]1Cc2c(O)cc(O)cc2O[C@@H]1c1cc(O)c(O)c(O)c1)c1cc(O)c(O)c(O)c1` [EPIGALOCATECHIN GALLATE], the “fold change (FC)” value (Leishmania braziliensis) was 2.9.
